Compounds with a hit are over-represented: about 1.7% of the library has one in this group of screens.
CaV13 FRET inh = Primary screen for inhibitors of IQ motif and Ca2+-dependent inactivation inhibitor domain binding in CACNA1D, Förster resonance energy transfer in living cells, …. inhibition, % at 12.3 µM. HEK cells, CFP/YFP FRET ICDI-IQ, plate reader, 10 min; percent FRET-ratio fall versus neutral wells. AID 743397. 0.098% of 340,000 active;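 active means mean replicate inhibition of at least 30% and at least 1% of replicates passing that level; inconclusive means only one of the two criteria is met; inactive means neither criterion is met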;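 further: 0% = median of the neutral control wells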
SR-BI uptake up = activators of SR-BI mediated DiI-HDL uptake, primary screen, ldlA[mSR-BI] CHO cells, DiI fluorescence; 3 h; 100 = double the neutral-control signal; activation, % at 12.5 µM; 0.096% of 320,000 active;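 active means mean replicate activation of at least 60% and every replicate at or above 60%; inconclusive means mean or all-replicate condition met, but not both; inactive means mean below 60% and not all replicates reaching 60%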;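 further: 0% = median plate neutral-control signal and 100% = twice that signal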
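Test system: SR-BI-overexpressing, LDLR-lacking CHO cells; Medium: Ham's F12 with 0.5% BSA, HEPES 25 mM, pH 7.4; Schedule: 3 h, 37 °C; Technique: bottom-read fluorescence, 550/595 nm.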
Vif imaging = HIV Vif self-association inhibitors, primary screen, imaging, HEK293T, single point. HEK293T cells, Vif self-association by quenched fluorescence, 24 h. inhibition, % at 7.49 µM. AID 602346, 2012. 0.35% of 340,000 active; in the data active means inhibition above about 50%, passing the limit was not always enough; inconclusive means no clear call, values can overlap the other calls; inactive means below about 31%
SR-BI HDL uptake = inhibitors of SR-BI mediated HDL lipid uptake, primary screen, ldlA[mSR-BI] cells, fluorescence, single point. ldlA[mSR-BI] CHO cells, DiI-HDL uptake fluorescence, 3 h. inhibition, % at 12.5 µM. 0.96% of 320,000 active;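 active means mean replicate inhibition of at least 70% and a set share of replicates each scoring 70 or more; inconclusive means meets just one of the two criteria; inactive means fails both criteria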;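 further: 0% = median of neutral control wells and 100% = median of positive control wells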
Target sequence (Q61009 whole entry, looked up): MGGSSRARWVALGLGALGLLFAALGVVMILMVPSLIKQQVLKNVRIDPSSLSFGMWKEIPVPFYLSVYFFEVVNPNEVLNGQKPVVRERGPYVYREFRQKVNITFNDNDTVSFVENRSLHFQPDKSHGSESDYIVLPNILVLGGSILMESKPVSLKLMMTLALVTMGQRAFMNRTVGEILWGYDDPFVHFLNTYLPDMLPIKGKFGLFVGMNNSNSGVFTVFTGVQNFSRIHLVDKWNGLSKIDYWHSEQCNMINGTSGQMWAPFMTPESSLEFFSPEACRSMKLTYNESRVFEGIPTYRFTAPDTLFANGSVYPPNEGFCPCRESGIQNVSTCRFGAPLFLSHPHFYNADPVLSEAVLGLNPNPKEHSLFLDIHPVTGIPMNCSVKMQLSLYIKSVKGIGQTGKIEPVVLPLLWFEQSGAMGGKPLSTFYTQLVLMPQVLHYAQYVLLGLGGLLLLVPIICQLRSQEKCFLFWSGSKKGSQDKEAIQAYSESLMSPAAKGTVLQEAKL
NTR1 ag = agonists of human NTR1, primary screen, imaging, U2OS cells, beta-arrestin-GFP, high content | 0.17% of 330,000 active | NTR1-U2OS beta-arrestin-GFP spot imaging, agonist mode | activation, % at 20 µM | AID 493036, 2011;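 active means activation at or above 40% of the spot to cytoplasm intensity ratio, with at least 20 cells analyzed; inconclusive means wells under 20 cells, flagged as cytotoxic or low count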;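 further: 0% = DMSO without peptide and 100% = 100 nM NTR1 peptide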
V-ATPase pHluor = regulators of yeast V-ATPase proton pumping, primary screen, pHLuorin cytosolic pH fluorescence. S. cerevisiae. response, % at 10 µM. 0.37% of 350,000 active. AID 504577, 2011; in the data active means response mostly above about 7.3%, no sharp cut-off; inactive means mostly below about 5.4%; further: actives read high
The depositor's hits bear a star; ? = inconclusive; . = no result given; ! = not active in a repeat.

SMILES	CaV13 FRET inh	SR-BI uptake up	Vif imaging	SR-BI HDL uptake	NTR1 ag	V-ATPase pHluor
COc1ccc(C(=O)Nc2ccc(C)c(S(=O)(=O)N3CCCCCC3)c2)cc1	-1	-81	-12	81*	2	-2
Cc1cc(C(N)=O)c2ccccc2n1	-18	15	5	-15	-2	0
CC(C)c1c(C(=O)N/N=C/c2ccc(C(F)(F)F)cc2)nnn1-c1nonc1N	-4	-77	0	77*	13	4
Cc1cc(C(=O)CCC(=O)Nc2ncccc2O)c(C)s1	-6	-2	12	2	-1	3
CN(C)/C=N/c1sccc1C(N)=O	-4	41	18	-41	4	16*
CCOCc1cc(=O)[nH]c(SC)n1	-20	21	-1	-21	0	2
COc1ccc(CNC(=O)C[C@H]2C[C@H](C(=O)N3CCCCC3)[C@@]3(C)c4[nH]c5cc(CCC(=O)N(C)C)ccc5c4CCN3C2=O)cc1OC	-6	6	-4	-6	-1	3
Cc1cccc(C(=O)NNC(=O)c2ccc(Cl)cc2)c1O	-1	-75	1	75*	1	3
O=C(NCCCn1ccnc1)C(=O)NCC(c1cccnc1)N1CCN(c2ccccc2)CC1 (stereo not given)	-6	20	54*	-20	-2	5
COc1ccc(NC(=O)c2ccc(CNc3c(NC4CCCCC4)c(=O)c3=O)cc2)cc1OC	-6	-78	0	78*!	-3	-1
CS(=O)(=O)N(CC(=O)O)Cc1cccc(CN(CC(=O)O)S(C)(=O)=O)c1	-4	15	46	-15	0	1
COc1cc(C(=O)N2CCCC(c3cc(C(=O)NCc4ccc(F)cc4)no3)C2)cc(OC)c1C (stereo not given)	-12	.	-2	.	.	.
Cc1ccc(Cn2c(SCC(=O)NCC3CCCO3)nc3ccsc3c2=O)cc1 (stereo not given)	3	60*	3	-60	-1	4
COC(=O)COc1ccc(/C=C2/SC(=O)N(CC(=O)N3CCCC3)C2=O)cc1Br	-5	8	0	-8	8	-1
CSc1cc(C)n(-c2ccccc2)c(=S)c1C(C)=O	-2	22	4	-22	0	0
C[C@@H]1CN([C@H](C)CO)C(=O)c2cc(NS(=O)(=O)c3ccccc3)ccc2O[C@@H](C)CCCCO[C@@H]1CN(C)Cc1ccc(Cl)c(Cl)c1	-6	.	.	.	.	.
COc1ccc(S(=O)(=O)N2CCCOC2CNC(=O)C(=O)NCCc2ccco2)cc1OC (stereo not given)	-5	.	-2	-26	0	3
CCOc1ccccc1-n1c(SCC(=O)Nc2nccs2)nnc1-c1ccoc1C	-5	7	4	-7	1	2
Brc1cccc(CSc2nnc(-c3ccncc3)o2)c1	-4	-3	-5	3	4	2
CN(c1ccc(C(=O)N2CCCCCC2)cc1)S(=O)(=O)c1ccc(Cl)cc1	-6	-71	-20	71*	2	1
Cc1onc(-c2c(Cl)cccc2Cl)c1C(=O)N=C(N)N1CC(C)OC(C)C1 (stereo not given)	-17	4	?	-4	0	0
N#C/C(=C\c1cc(Cl)ccc1O)C(=O)NC1CCCCC1	-9	11	-1	-11	1	-2
COc1cc(C(=O)Nc2nnc(C3CC3)s2)ccc1OCc1c(C)noc1C	-6	-88	-2	88*	0	-3
O=C1CCNc2ccc(-c3ccccc3)cc21	-420	-4	-5	4	-2	0
COc1ccc(S(=O)(=O)N2CCCN(CC(=O)Nc3cc(NC(C)=O)ccc3OC)CC2)cc1	-1	0	3	0	1	6
SMILES	CaV13 FRET inh	SR-BI uptake up	Vif imaging	SR-BI HDL uptake	NTR1 ag	V-ATPase pHluor
Cc1ccc(C(=O)n2c3ccccc3c3ccccc32)cc1	0	-74	.	74*	4	2
COc1cc(/C=N\NC(=O)c2ccc(Cl)cc2)ccc1Oc1ccc([N+](=O)[O-])cn1	-6	-79	-13	79*	1	-4
O=C(Nc1ccccc1)Nc1cc(OCC(F)(F)F)cc(OCC(F)(F)F)c1	-1	-92	-1	92*	.	4
CC1(C)C(=O)Nc2ccccc2N1C(=O)COc1ccc(C#N)cc1	-6	-2	-1	2	-1	2
O=C(COn1nnc2ccc(S(=O)(=O)N3CCOCC3)cc21)Nc1c(F)c(F)c(F)c(F)c1F	-2	-2	7	2	-1	0
CCc1nc(-c2ccc(OC)c(OC)c2)cc2cc(OC)c(OC)cc12	-5	-56	.	56	5	-1
Cc1cc2cc(CNC(=O)c3ccco3)ccc2n1C	56*	9	-13	-9	3	3
Cc1cc(C)c(C)c(S(=O)(=O)N2CCC(C(=O)NCc3cccs3)CC2)c1C	-4	.	6	.	.	.
COc1cc(/C=C(/C#N)c2ccc(F)cc2)ccc1Oc1ccc([N+](=O)[O-])cn1	-5	-85	1	85*	1	-2
CCOc1ccc(CC(=O)Nc2sc(Cc3ccccc3)c(C)c2C(N)=O)cc1OCC	-6	-17	58*	17	0	-1
C/C(=N/OC(=O)c1ccc(C(F)(F)F)cc1)c1oc(C)nc1C	-21	6	-3	-6	3	-2
COc1cc(OC)c(C=CC(=O)c2ccccc2O)c(OC)c1	-5	-73	-7	73*	.	5
O=[N+]([O-])c1ccccc1C(=Nc1ccccc1)c1c(O)cc(O)cc1O	-6	.	-1	.	.	-3
Nc1nc(SCc2ccc(F)cc2)ns1	-4	21	-3	-21	-1	24*
CSCCNC(=O)Nc1c(-c2c(Cl)cccc2Cl)noc1C	-4	142*	0	-142	-2	0
C=C[C@@]1(C)CC(=O)[C@]2(O)[C@@]3(C)[C@@H](O)CCC(C)(C)[C@@H]3[C@H](O)[C@H](OC(C)=O)[C@@]2(C)O1	-4	2	75*	-2	2	1
COc1ccc(CCNC(=S)N2CCC(C(=O)c3ccc(F)cc3)CC2)cc1OC	-4	-80	-26	80*	4	0
CCCCSc1nnc(C)c(=O)[nH]1	-9	18	-2	-18	1	1
CCN1C(=O)C(CC(=O)Nc2ccccc2)S/C1=N\c1ccccn1 (stereo not given)	0	-78	4	78*	-1	2
CN(CC(=O)Nc1ccc(F)c(F)c1F)C(=O)/C=C/c1ccco1	-7	-13	7	13	4	-1
